Data: ChEMBL document CHEMBL4406881, “Design, synthesis and biological evaluation of benzoylacrylic acid shikonin ester derivatives as irreversible dual inhibitors of tubulin and EGFR” (Bioorg Med Chem, 2019)
Calls of active or inactive are those of the source. The calls are words filed in the database; no cut-off is given here.

Columns and labels:
A549 [1] = test: Induction of apoptosis in human A549 cells assessed as early apoptotic cells at 4 uM after 24 hrs by Annexin-V/PI staining based flow cytometry analysis (reference value: 1.15%); format: functional
A549 [2] = test: Induction of apoptosis in human A549 cells assessed as late apoptotic cells at 4 uM after 24 hrs by Annexin-V/PI staining based flow cytometry analysis (reference value: 5.69%); format: functional
A549 [3] = test: Induction of apoptosis in human A549 cells assessed as necrotic cells after at 4 uM 24 hrs by Annexin-V/PI staining based flow cytometry analysis (reference value: 1.81%); format: functional
Summary of the method: (§1)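 A549 cells seeded overnight at 37 °C, 5% CO2, then exposed to 0, 2, 4, 8 or 12 µM for 24 h (dose series) or 8 µM for 0, 12, 24, 36 h (time series). Harvested, PBS-washed, stained with Annexin V-FITC and PI in binding buffer 15 min at room temperature in the dark, analysed by flow cytometry; three independent experiments.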

A549 [4] = test: Induction of apoptosis in human A549 cells assessed as viable cells at 8 uM after 24 hrs by Annexin-V/PI staining based flow cytometry analysis (reference value: 91.4%); format: functional; details: A549, 24 h, read-out: Activity; summary of the method: as §1
A549 [5] = test: Induction of apoptosis in human A549 cells assessed as viable cells at 12 uM after 24 hrs by Annexin-V/PI staining based flow cytometry analysis (reference value: 91.4%); format: functional; details: A549, 24 h, read-out: Activity; summary of the method: as §1
A549 [6] = test: Induction of apoptosis in human A549 cells assessed as late apoptotic cells at 8 uM after 12 hrs by Annexin-V/PI staining based flow cytometry analysis (reference value: 6.55%); format: functional; summary of the method: as §1
A549 [7] = test: Induction of apoptosis in human A549 cells incubated for 24 hrs by Annexin-V/PI staining based flow cytometry analysis; format: functional, cell-based; summary of the method: as §1
A549 [8] = test: Induction of apoptosis in human A549 cells assessed as increase in Bax expression at 2 to 8 uM after 24 hrs by Western blot analysis; format: functional, cell-based
Summary of the method: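 Western blot of A549 cells treated for 24 h. Lysates in RIPA buffer were run on SDS-PAGE and transferred to PVDF. Primary antibody at 1:1000 overnight at 4 °C, secondary antibody at 1:3000-1:5000 for 1 h, ECL detection. Densitometry was normalised to GAPDH; mean ± S.E.M. from three independent experiments.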

A549 [9] = test: Induction early apoptosis in human A549 cells assessed as increase in ROS generation after by flow cytometric analysis; format: functional, cell-based
Summary of the method: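 Intracellular ROS measured in A549 cells seeded to about 75% confluence. After treatment, cells were stained with ROS detection solution at 37 °C for 20 min, washed three times in serum-free medium, and analysed by flow cytometry.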

A549 [10] = test: Cell cycle arrest in human A549 cells assessed as accumulation at S phase at 2 uM after 24 hrs by RNAse A/ PI staining based flow cytometric analysis (reference value: 17.23%); format: functional
Summary of the method: (§2)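 A549 cells at 5.0×10^4 per well were grown 12 h at 37 °C. Treatment was 0, 2, 4 or 8 µM for 24 h, or 8 µM for 0, 12, 24 or 36 h. Cells were fixed in 70% ethanol at −20 °C for at least 12 h, then stained in PBS with 0.1 mg/mL RNase A and 5 µg/mL PI. At least 10,000 events per sample were collected by flow cytometry to give G0/G1, S and G2/M percentages.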

A549 [11] = test: Cell cycle arrest in human A549 cells assessed as accumulation at G2/M phase at 2 uM after 24 hrs by RNAse A/ PI staining based flow cytometric analysis (reference value: 9.47%); format: functional; summary of the method: as §2
A549 [12] = test: Cell cycle arrest in human A549 cells assessed as accumulation at G1 phase at 8 uM after 24 hrs by RNAse A/ PI staining based flow cytometric analysis (reference value: 67.69%); format: functional; summary of the method: as §2
A549 [13] = test: Cell cycle arrest in human A549 cells assessed as accumulation at S phase at 8 uM after 24 hrs by RNAse A/ PI staining based flow cytometric analysis (reference value: 19.66%); format: functional; summary of the method: as §2
A549 [14] = test: Cell cycle arrest in human A549 cells assessed as downregulation of cyclin A expression at 2 to 8 uM by immunoblot analysis; format: functional, cell-based
Summary of the method: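 A549 lysates in RIPA buffer with protease inhibitors were run on SDS-PAGE and blotted to PVDF. Membranes were probed overnight at 4 °C with primary antibody at 1:1000, then secondary antibody at 1:3000-1:5000 for 1 h, and detected by ECL. Band intensity was normalised to GAPDH. Results are mean ± S.E.M. from three independent experiments.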

[15] = target: Epidermal growth factor receptor (Homo sapiens, UniProt P00533); test: Inhibition of EGFR signalling in human A549 cells assessed as reduction in AKT phosphorylation after 24 hrs by Western blot analysis; format: cell-based
Summary of the method: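 A549 cells in 6-well plates were lysed in RIPA buffer with protease inhibitors on ice for 30 min and cleared at 4 °C. Protein was quantified by BCA, run on SDS-PAGE and transferred to PVDF. Membranes were blocked with milk, probed with primary antibody (1:1000) overnight at 4 °C, then secondary antibody (1:3000-1:5000) 1 h at RT. Detection by ECL; band densitometry normalised to GAPDH (β-actin also used). Three independent experiments.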

A549 [16] = test: Antitumor activity against ip dosed human A549 cells xenografted in Balb/c mouse assessed as inhibition of tumor growth administered once every two days for 32 days measured for every 2 days; format: functional, organism-based
Summary of the method: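 Female BALB/c nude mice, 5-6 weeks old, injected in the flank with 6×10^6 A549 cells in 0.1 mL ice-cold PBS. After two weeks, tumours averaging 90 mm³ were allocated by volume to 5 groups of n = 8. Drugs in DMSO were given ip once every two days, 16 doses in total; a DMSO vehicle group served as control. Tumour volume (L×S²/2) and body weight were recorded every two days; mice were killed on day 32.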

[17] = Toxicity in ip dosed Balb/c mouse xenografted with human A549 cells assessed as effect on body weight at 2 to 4 mg/kg, ip administered once every two days for 32 days and measured for every 2 days; format: organism-based; details: in vivo
Summary of the method: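 Female BALB/c nude mice (5-6 weeks) received 6×10^6 A549 cells s.c. in the flank. After two weeks (tumours ~90 mm³) they were split into 5 groups (n = 8). Dosing was 2 or 4 mg/kg, dissolved in DMSO, i.p. once every two days for 16 doses; DMSO vehicle served as control. Body weight and tumour volume (L×S²/2) were recorded every two days; mice were killed at day 32.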

Tubulin (Homo sapiens) = Tubulin (Homo sapiens) (UniProt P68371+Q9H4B7+P0DPH7+P68366+Q13509+Q71U36+P04350+Q3ZCM7+P07437+P68363+Q9BQE3+Q6PEY2+Q13885+Q9BVA1+Q9BUF5); test: Inhibition of microtubule polymerization in human A549 cells assessed as polymerized tubulin expression at 8 uM after 24 hrs by immuno blot analysis (reference value: 0.85); format: cell-based
Summary of the method: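 Cells were lysed in hypotonic buffer 5 min at 37 °C and centrifuged 10000 rpm, 10 min, 25 °C. Soluble (supernatant) and polymerised (pellet) tubulin fractions were resolved by SDS-PAGE in equal amounts and immunoblotted for β-tubulin.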

A549 [18] = test: Cell cycle arrest in human A549 cells assessed as accumulation at G2/M phase at 8 uM after 12 hrs by RNAse A/ PI staining based flow cytometric analysis (reference value: 12.65%); format: functional; summary of the method: as §2

Sequence of Epidermal growth factor receptor (P00533 whole entry): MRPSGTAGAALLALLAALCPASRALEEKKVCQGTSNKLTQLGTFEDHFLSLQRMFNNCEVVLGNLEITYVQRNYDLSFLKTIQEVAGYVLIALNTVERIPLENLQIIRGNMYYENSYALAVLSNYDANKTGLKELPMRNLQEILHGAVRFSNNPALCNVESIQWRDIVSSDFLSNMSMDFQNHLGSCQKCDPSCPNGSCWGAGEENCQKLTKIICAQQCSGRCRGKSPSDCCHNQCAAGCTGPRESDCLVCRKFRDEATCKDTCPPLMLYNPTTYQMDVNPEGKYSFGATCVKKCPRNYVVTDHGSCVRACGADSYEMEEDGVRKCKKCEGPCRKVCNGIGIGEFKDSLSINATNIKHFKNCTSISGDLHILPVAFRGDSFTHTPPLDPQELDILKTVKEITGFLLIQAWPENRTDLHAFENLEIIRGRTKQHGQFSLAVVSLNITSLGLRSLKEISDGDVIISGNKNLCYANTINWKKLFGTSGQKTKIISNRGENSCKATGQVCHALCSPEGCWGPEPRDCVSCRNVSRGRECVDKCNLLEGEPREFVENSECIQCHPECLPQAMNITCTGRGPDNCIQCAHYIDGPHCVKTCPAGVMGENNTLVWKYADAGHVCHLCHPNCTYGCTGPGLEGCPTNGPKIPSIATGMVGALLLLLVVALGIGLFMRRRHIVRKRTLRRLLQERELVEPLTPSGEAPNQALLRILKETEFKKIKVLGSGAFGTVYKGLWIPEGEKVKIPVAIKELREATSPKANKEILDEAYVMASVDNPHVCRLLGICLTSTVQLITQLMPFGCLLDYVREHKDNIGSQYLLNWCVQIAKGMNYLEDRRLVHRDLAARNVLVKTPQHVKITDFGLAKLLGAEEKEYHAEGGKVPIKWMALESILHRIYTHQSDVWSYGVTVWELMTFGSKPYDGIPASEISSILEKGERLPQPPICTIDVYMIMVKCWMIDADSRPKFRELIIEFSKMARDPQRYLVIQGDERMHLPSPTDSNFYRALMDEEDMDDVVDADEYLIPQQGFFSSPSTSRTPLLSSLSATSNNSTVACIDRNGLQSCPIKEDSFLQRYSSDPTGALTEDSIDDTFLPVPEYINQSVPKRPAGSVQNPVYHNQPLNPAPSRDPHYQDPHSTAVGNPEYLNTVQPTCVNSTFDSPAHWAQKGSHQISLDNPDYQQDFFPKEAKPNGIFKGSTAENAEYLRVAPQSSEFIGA

- inhibition [15]: Dose-dependent effect
- fold change (FC) (Tubulin (Homo sapiens)): 0.69
Compound: CC(C)=CC[C@@H](OC(=O)/C=C\C(=O)c1ccc(F)cc1)C1=CC(=O)c2c(O)ccc(O)c2C1=O
- Activity (A549 [1]): 17.6%
- Activity (A549 [2]): 10.6%
- Activity (A549 [3]): 0.175%
- viability at 8 µM (A549 [4]): 30.6%
- viability at 12 µM (A549 [5]): 15.1%
- Activity (A549 [6]): 10%
- Activity (A549 [7]): Dose-dependent effect
- Activity (A549 [8]): Active
- Activity (A549 [9]): Dose-dependent effect
- Activity (A549 [10]): 22.93%
- Activity (A549 [11]): 15.4%
- Activity (A549 [12]): 42.59%
- Activity (A549 [13]): 23.66%
- Activity (A549 [14]): Active
- Activity (A549 [16]): Dose-dependent effect
- Activity [17]: Non-Toxic
- Activity (A549 [18]): 19.4%
